The source of these data is ChEMBL document CHEMBL4270658, “Synthesis, in vitro and in vivo biological evaluation, COX-1/2 inhibition and molecular docking study of indole-N-acylhydrazone derivatives” (Bioorg Med Chem, 2018).

Active and inactive are the calls of the source. The rule behind the calls is not given here.

For data set [1], the system named is Mus musculus. As to the kind of experiment: Acute toxicity in Swiss mouse assessed as effect on mean corpuscular hemoglobin level at 2000 mg/kg, po (reference value: 11.16 +/- 0.53 pg). The data set is classed as organism-based. The following applies: in vivo.
Data set [2] concerns Mus musculus. As to the kind of experiment: Antiinflammatory activity in carrageenan-induced Swiss mouse assessed as inhibition of paw edema at 60 mg/kg, po pretreated for 1 hr followed by carrageenan challenge measured after 1 hr by plethysmometric method. The data set is classed as functional.
The test system of data set [3] is Splenocyte. Put plainly: Antiinflammatory activity in BALB/c mouse splenocytes assessed as inhibition of TNFalpha level at 11 uM after 24 to 48 hrs by cytometric bead array method. The data set is classed as functional, cell-based. In outline:
(§1)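 Splenocytes from female BALB/c mice (6–8 weeks) isolated on Ficoll-Paque (1.076 g/mL), viability >98% by trypan blue; cultured with 11 μM compound for 24 and 48 h. Supernatant cytokines measured by cytometric bead array on flow cytometer; two independent experiments in triplicate.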

Data set [4] relates to Mus musculus. Put plainly: Acute toxicity in Swiss mouse assessed as effect on blood cell levels at 2000 mg/kg, po (reference value: 13.0 +/- 0.9 10^6/mm3). The data set is classed as organism-based. The following applies: in vivo.
In data set [5] the test system is Mus musculus. As to the kind of experiment: Acute toxicity in Swiss mouse assessed as mortality at 2000 mg/kg, po. The data set is classed as organism-based. The note with it: in vivo. In outline:
(§2)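 Fixed-dose stepwise procedure following OECD acute oral toxicity guidelines; groups of 3 Swiss Mus musculus mice (20–35 g) dosed orally at 2000 mg kg⁻¹ and observed for clinical signs of pain, suffering and impending death. Test run in duplicate. Animals kept at 22 ± 3 °C, 12 h light/dark, free food and water.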

In data set [6] the test system is Splenocyte. Put plainly: Antiinflammatory activity in BALB/c mouse splenocytes assessed as inhibition of IL-2 level at 11 uM after 24 to 48 hrs by cytometric bead array method. The data set is classed as functional, cell-based. In short, it runs like this:
as §1

Data set [7] deals with Splenocyte. Put plainly: Antiinflammatory activity in BALB/c mouse splenocytes assessed as inhibition of IFNgamma level at 11 uM after 24 to 48 hrs by cytometric bead array method. The data set is classed as functional, cell-based. In outline: as §1
The subject of data set [8] is Mus musculus. As to the kind of experiment: Acute toxicity in Swiss mouse assessed as effect on mean corpuscular volume at 2000 mg/kg, po (reference value: 57.3 +/- 3.01 […]). The following applies: in vivo. The data set is classed as organism-based.
The test system of data set [9] is Splenocyte. Put plainly: Antiinflammatory activity in BALB/c mouse splenocytes assessed as increase of IL-10 level at 11 uM after 24 to 48 hrs by cytometric bead array method. The data set is classed as functional, cell-based. In short, it runs like this: as §1
Data set [10] concerns Mus musculus. Put plainly: Acute toxicity in Swiss mouse assessed as effect on leukocyte level at 2000 mg/kg, po (reference value: 10.8 +/- 6.25 10^3/mm3). The data set is classed as organism-based. The note with it: in vivo.
Data set [11] addresses T1, Prostaglandin G/H synthase 2 (Homo sapiens, UniProt P35354).
T1 sequence (P35354 whole entry): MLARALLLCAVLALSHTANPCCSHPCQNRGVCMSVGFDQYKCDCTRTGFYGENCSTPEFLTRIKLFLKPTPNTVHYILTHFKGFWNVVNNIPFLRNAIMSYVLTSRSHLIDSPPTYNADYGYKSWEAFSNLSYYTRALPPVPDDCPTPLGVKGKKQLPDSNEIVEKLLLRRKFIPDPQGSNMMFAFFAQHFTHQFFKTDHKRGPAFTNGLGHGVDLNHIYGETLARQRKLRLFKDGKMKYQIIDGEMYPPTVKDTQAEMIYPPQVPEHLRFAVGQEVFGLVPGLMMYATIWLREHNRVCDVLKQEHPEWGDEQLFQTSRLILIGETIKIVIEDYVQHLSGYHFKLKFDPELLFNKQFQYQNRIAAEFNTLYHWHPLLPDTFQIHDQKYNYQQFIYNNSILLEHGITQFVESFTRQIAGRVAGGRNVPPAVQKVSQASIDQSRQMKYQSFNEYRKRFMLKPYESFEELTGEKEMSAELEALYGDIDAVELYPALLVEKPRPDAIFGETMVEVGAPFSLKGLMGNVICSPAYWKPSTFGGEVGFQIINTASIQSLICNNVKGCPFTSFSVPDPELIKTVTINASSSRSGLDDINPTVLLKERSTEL
As to the kind of experiment: Inhibition of recombinant N-terminal His6-tagged human COX-2 expressed in Baculovirus infected Sf21 cells using arachidonic acid as substrate preincubated for 5 mins followed by substrate addition measured after 1 hr. The data set is classed as cell-based.

Data set [12] has as its target T2, Prostaglandin G/H synthase 1 (Ovis aries, UniProt P05979).
T2 sequence (P05979 whole entry): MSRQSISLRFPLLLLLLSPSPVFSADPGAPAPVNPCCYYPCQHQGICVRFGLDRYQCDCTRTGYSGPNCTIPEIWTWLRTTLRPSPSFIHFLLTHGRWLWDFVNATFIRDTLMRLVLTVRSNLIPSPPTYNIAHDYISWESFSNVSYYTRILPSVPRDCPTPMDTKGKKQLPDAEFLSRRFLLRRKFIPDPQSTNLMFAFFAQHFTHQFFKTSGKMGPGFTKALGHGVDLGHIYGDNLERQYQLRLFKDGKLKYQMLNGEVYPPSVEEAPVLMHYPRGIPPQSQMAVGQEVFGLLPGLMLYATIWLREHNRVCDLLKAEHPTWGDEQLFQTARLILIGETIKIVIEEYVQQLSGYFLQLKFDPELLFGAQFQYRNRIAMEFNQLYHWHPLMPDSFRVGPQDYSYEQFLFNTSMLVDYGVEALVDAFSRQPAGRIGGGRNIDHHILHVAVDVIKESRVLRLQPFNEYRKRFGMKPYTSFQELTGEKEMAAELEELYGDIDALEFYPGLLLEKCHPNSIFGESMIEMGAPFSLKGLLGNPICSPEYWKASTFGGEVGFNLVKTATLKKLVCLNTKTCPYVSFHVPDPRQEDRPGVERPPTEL
As to the kind of experiment: Inhibition of ovine COX-1 using arachidonic acid as substrate preincubated for 5 mins followed by substrate addition measured after 1 hr.

Data set [13] deals with Splenocyte. As to the kind of experiment: Antiinflammatory activity in BALB/c mouse splenocytes assessed as increase of IL-4 level at 11 uM after 24 to 48 hrs by cytometric bead array method. The data set is classed as functional, cell-based. In short, it runs like this:
as §1

The subject of data set [14] is Splenocyte. As to the kind of experiment: Immunomodulatory activity in BALB/c mouse splenocytes assessed as inhibition of concanavalin A-induced lymphocyte proliferation by measuring [methyl-3H]-thymidine uptake at 50 uM after 48 hrs. The data set is classed as functional. In short, it runs like this:
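BALB/c splenocytes (5×10⁶ cells/well) in DMEM, triplicate, with concanavalin A (2 μg mL⁻¹) ± compound 48 h at 37 °C, 5% CO₂, then 1 μCi [methyl-³H]thymidine for 12 h; inhibition from thymidine uptake relative to control; dexamethasone positive control.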

Data set [15] has as its system Mus musculus. Put plainly: Acute toxicity in Swiss mouse assessed as effect on hemoglobin levels at 2000 mg/kg, po (reference value: 14.5 +/- 0.6 g/dl). The following applies: in vivo. The data set is classed as organism-based.
Data set [16] has as its system Mus musculus. Put plainly: Antiinflammatory activity in carrageenan-induced Swiss mouse assessed as inhibition of paw edema at 30 mg/kg, po pretreated for 1 hr followed by carrageenan challenge measured after 5 hrs by plethysmometric method. The data set is classed as functional.
Data set [17] deals with Mus musculus. Put plainly: Antiinflammatory activity in carrageenan-induced Swiss mouse assessed as inhibition of paw edema at 60 mg/kg, po pretreated for 1 hr followed by carrageenan challenge measured after 6 hrs by plethysmometric method. The data set is classed as functional.
Data set [18] relates to Mus musculus. As to the kind of experiment: Antiinflammatory activity in carrageenan-induced Swiss mouse assessed as inhibition of paw edema at 30 mg/kg, po pretreated for 1 hr followed by carrageenan challenge measured after 1 hr by plethysmometric method. The data set is classed as functional.
Data set [19] relates to Mus musculus. As to the kind of experiment: Acute toxicity in Swiss mouse assessed as occurence of ptosis at 2000 mg/kg, po after 1 hr. The following applies: in vivo. The data set is classed as organism-based. In outline:
as §2

Data set [20] relates to Mus musculus. As to the kind of experiment: Antiinflammatory activity in carrageenan-induced Swiss mouse assessed as inhibition of paw edema at 15 mg/kg, po pretreated for 1 hr followed by carrageenan challenge measured after 6 hrs by plethysmometric method. The data set is classed as functional.
Data set [21] relates to Splenocyte. Put plainly: Antiinflammatory activity in BALB/c mouse splenocytes assessed as inhibition of IFNgamma-induced nitric oxide production at 11 uM after 24 to 48 hrs by Griess method. The data set is classed as functional, cell-based.
Data set [22] concerns Splenocyte. As to the kind of experiment: Antiinflammatory activity in BALB/c mouse splenocytes assessed as decrease of IL-6 level at 11 uM after 24 hrs by cytometric bead array method. The data set is classed as functional, cell-based. In outline: as §1
The subject of data set [23] is Mus musculus. Put plainly: Acute toxicity in Swiss mouse assessed as effect on mean corpuscular hemoglobin concentration level at 2000 mg/kg, po (reference value: 19.5 +/- 0.94%). The data set is classed as organism-based. The following applies: in vivo.
Data set [24] is described as follows: Cytotoxicity against mouse J774 macrophages after 72 hrs by Alamar Blue assay. The data set is classed as cell-based.
In data set [25] the test system is Mus musculus. Put plainly: Acute toxicity in Swiss mouse assessed as occurence of irritability at 2000 mg/kg, po after 1 hr. The data set is classed as organism-based. The note with it: in vivo. In short, it runs like this:
as §2

In data set [26] the test system is Mus musculus. As to the kind of experiment: Acute toxicity in Swiss mouse assessed as effect on hematocrit levels at 2000 mg/kg, po (reference value: 74.7 +/- 6.05%). The data set is classed as organism-based. The following applies: in vivo.
The nature of data set [27]: Selectivity index, ratio of IC50 for ovine COX-1 to IC50 for recombinant N-terminal His6-tagged human COX-2. In outline: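 COX-1 or COX-2 in 100 mM Tris-HCl pH 8.0 with hematin, compound (in DMSO, 1.5–100 μM) preincubated 5 min at room temperature; started with arachidonic acid plus TMPD, absorbance at 610 nm after 1 h; triplicate; IC50 calculated, selectivity index from COX-1 and COX-2 IC50s.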

The test system of data set [28] is Mus musculus. As to the kind of experiment: Antiinflammatory activity in carrageenan-induced Swiss mouse assessed as inhibition of paw edema at 10 mg/kg, po pretreated for 1 hr followed by carrageenan challenge measured after 6 hrs by plethysmometric method. The data set is classed as functional.
Data set [29] concerns Mus musculus. As to the kind of experiment: Antiinflammatory activity in carrageenan-induced Swiss mouse assessed as inhibition of paw edema at 10 mg/kg, po pretreated for 1 hr followed by carrageenan challenge measured after 2 hrs by plethysmometric method. The data set is classed as functional.

As to `N#CCC(=O)N/N=C/c1c[nH]c2ccccc12`, the Activity in data set [1] is 17.05 pg; in [4], 8.1 ×10⁶ /mm3; in data set [5], “Non-Toxic”; in data set [8], 51.5 fL; in [10], 3.6 ×10³ /mm3; in data set [15], 13.6 g/dL. Also, the Activity entry in data set [19] is listed as “Non-Toxic”; in data set [23] it was 33.8%; in data set [25], “Non-Toxic”; in [26], 42.5%. In addition, the inhibition in vivo at 60 mg/kg worked out at 74.3% in data set [2] and 92.5% in data set [17]. Also, in data set [3], the inhibition entry is “inactive”. The inhibition entry in data set [6], in data set [7] and in [21] was “Active” each time. Besides, the result in [9] and in data set [13] was Active. For the same compound, the figures for the IC50 in [11] and in [12] were 1.02 µM and 1.54 µM, respectively. In data set [14], the inhibition at 50 µM stood at 50.7%. The inhibition in vivo at 30 mg/kg turned out to be 100% in data set [16] and 88.9% in [18]. The inhibition in vivo at 15 mg/kg in data set [20] was 67%. In [22], the result was inactive. For the same compound, in data set [24], the CC50 at 72 h was 150 µM. Also, in data set [27], the Ratio IC50 turned out to be 1.51.

With `N#CCC(=O)N/N=C/c1c[nH]c2c1ccc1ccccc12`, the inhibition at 50 µM in [14] stood at 1.2%. The CC50 at 72 h in [24] was determined as 78.5 µM.

Turning to `Cc1cccc2c(/C=N/NC(=O)CC#N)c[nH]c12`, the inhibition at 50 µM in data set [14] is 52.2%. Besides, it took 146 µM to reach half-maximal cytotoxicity in data set [24] (CC50 at 72 h).

Turning to `N#CCC(=O)N/N=C/c1c[nH]c2ccc(C#N)cc12`, the inhibition at 50 µM in [14] stood at 25.7%. In [24], this compound displayed a half-maximal cytotoxic concentration (CC50) at 72 h of 69.4 µM.

As for `N#CCC(=O)N/N=C/c1c[nH]c2ncccc12`, the inhibition at 50 µM in [14] worked out at 52.4%. In [24], the CC50 at 72 h is 107 µM.

Take `COc1ccc2c(c1)c(CC(=O)O)c(C)n2C(=O)c1ccc(Cl)cc1` [INDOMETHACIN]: the inhibition in vivo at 10 mg/kg in [28] amounted to 84.1%; in data set [29] it was 72.4%.
